In the library only some 3.7% were active in any assay of this set; here they are far more common.
KCNQ1 act – potentiators or activators of KCNQ1 channel, primary screen, cell-based, thallium flux, high-throughput. actives 0.35% (n = 310,000). Potassium voltage-gated channel subfamily KQT member 1 (Homo sapiens), P51787. B-score at 10 µM. CHO-K1 KCNQ1, thallium flux FluxOR fluorescence; hits give high values. AID 2648, 2010;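 active = fluorescence ratio B-score, a plate-corrected score, at least three library SD, with initial intensity B-score within 5 SD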
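Medium – assay buffer, equal DMSO in all wells · Material – CHO-K1 cell line with stable KCNQ1 potassium channel expression · Signal – kinetic FluxOR thallium fluorescence, 10-s 1-Hz baseline, 110-s post-stimulus read · Compound – single concentration per compound, DMSO matched to controls · Schedule – 37 °C overnight plating, 90-min dark dye load, 20-min compound pretreatment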
KCNK3 block – human KCNK3 channel inhibitors, primary screen, CHO cells, FluxOR thallium flux, B-score. Potassium channel subfamily K member 3 (Homo sapiens), O14649. FluxOR fluorescence; hits give low values. B-score at 10 µM. actives 0.84% (n = 340,000). AID 602410, 2012;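 active = B-score under library mean minus 4 SD, starting fluorescence ratio at most library mean plus 5 SD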;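 also: more negative B-score means stronger inhibition of thallium flux through KCNK3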
Target sequence (O14649 whole entry, looked up): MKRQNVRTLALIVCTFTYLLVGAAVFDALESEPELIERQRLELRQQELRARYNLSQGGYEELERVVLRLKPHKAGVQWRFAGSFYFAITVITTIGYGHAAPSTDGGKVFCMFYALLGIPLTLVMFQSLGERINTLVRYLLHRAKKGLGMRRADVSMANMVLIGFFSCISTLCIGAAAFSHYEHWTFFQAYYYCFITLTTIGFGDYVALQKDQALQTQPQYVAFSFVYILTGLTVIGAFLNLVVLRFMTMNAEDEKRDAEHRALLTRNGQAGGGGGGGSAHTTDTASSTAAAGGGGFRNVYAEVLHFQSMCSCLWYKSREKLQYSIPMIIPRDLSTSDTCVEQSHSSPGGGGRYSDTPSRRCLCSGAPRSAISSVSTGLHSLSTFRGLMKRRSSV
hERG rescue – hERG rescue from dofetilide block, primary screen, cell-based, CHO-hERG, FluxOR thallium flux, dofetilide IC70 | Voltage-gated inwardly rectifying potassium channel KCNH2 (Homo sapiens), Q12809 | dofetilide IC70 present | activation (rescue from dofetilide block), less the hit threshold, % at 10 µM | actives 0.51% (n = 310,000) | AID 1511, 2009;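 active = activation above the mean of controls blocked by dofetilide plus 5 SD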;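 also: thallium influx through hERG after potassium depolarization seen as dye fluorescence rise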
Kir21 block – inhibitors of mouse Kir2.1 inward-rectifier potassium channel | AID 1672, 2009 | HEK293-Kir2.1, FluxOR thallium flux fluorescence; hits give low values | B-score at 10 µM | actives 0.85% (n = 310,000) | Inward rectifier potassium channel 2 (Mus musculus), P35561;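 active = fluorescence ratio B-score at or below minus 3 SD of library scores, with starting-brightness B-score within 2 SD, cut at about -4.2 in these data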;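 also: channel flux triggered by added potassium and thallium sulfate stimulus; B-score of peak minus minimum fluorescence over baseline after thallium stimulus; more negative B-score means stronger Kir2.1 block with less thallium influx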
KCNQ1 inh – inhibitors of human KCNQ1 channel, primary screen, cell-based, thallium flux, high-throughput. Potassium voltage-gated channel subfamily KQT member 1 (Homo sapiens), P51787. CHO-K1 KCNQ1, FluxOR thallium flux fluorescence; hits give high values. B-score at 10 µM. actives 1.3% (n = 310,000). AID 2642, 2010;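 active = compounds whose thallium flux B-score, printed positive for inhibition, exceeds three library SD while starting fluorescence stays within three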;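 also: channel opened by potassium depolarization with thallium stimulus after 20 min compound exposure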
KCNK9 inh – KCNK9 potassium channel inhibitors, primary screen, HEK293 cells, thallium flux; Potassium channel subfamily K member 9 (Homo sapiens), Q9NPC2; FluxOR thallium flux fluorescence; hits give low values; B-score at 10 µM; actives 1.2% (n = 310,000); AID 488922, 2010;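 active = ratio B-score over 3 SD below the library mean, with starting fluorescence within 5 SD of its mean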;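 also: negative B-score means less thallium flux so channel inhibition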
KCNQ1 block val – KCNQ1 potassium channel inhibitors, confirmation, cell-based, Tl flux, duplicate. shares compounds with KCNQ1 inh. KCNQ1 cell line, FluxOR thallium flux fluorescence. inhibition, % at 10 µM. actives 93% (n = 1,600);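 active = primary screen active, with duplicate mean exceeding buffer control mean plus 3 SD of buffer wells, cut at about 28% in these data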;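 also: 0% = buffer control ratio and 100% = XE991 inhibitor control ratio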
CHO KCNQ1 ctr – thallium flux effects in parental CHO cells, counter-screen for KCNQ1 inhibitor project, cell-based, Tl flux; shares compounds with KCNQ1 inh; parental CHO-K1, FluxOR thallium flux fluorescence ratio; hits give low values; zero means no signal rise above baseline; fluorescence ratio (Tl flux) at 10 µM; actives 21% (n = 1,600); AID 588366, 2011;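 active = mean of duplicate thallium-flux fluorescence ratios in parental host cells more than 5 SD below the buffer control mean, cut at about 0.38 in these data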;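 also: ratio is peak minus minimum fluorescence divided by baseline fluorescence; actives read low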
KCNQ1 APC inh – KCNQ1 channel inhibitors, confirmation, orthogonal assay, cell-based, automated electrophysiology | shares compounds with KCNQ1 inh | KCNQ1-CHO cells, automated patch clamp current | calls only at 10 µM | actives 20% (n = 490);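 active = KCNQ1 current drop exceeding 3 SD of negative control wells, seen in both duplicate runs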;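 also: steady state current during a 2 s step from -80 to +40 mV; negative values mean current inhibition and positive values mean potentiation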
KCNQ2 spec – KCNQ2 channel inhibition, selectivity assay for KCNQ1 inhibitor project, cell-based; shares compounds with KCNQ1 inh; KCNQ2 cells, FluxOR thallium flux fluorescence; inhibition, % at 10 µM; actives 71% (n = 1,600); AID 651746, 2012;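 active = mean percent inhibition of the KCNQ2 thallium signal more than 5 SD above the buffer-only control wells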;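 also: KCNQ2 expressed in CHO cells; 0% = buffer control wells and 100% = XE-991 inhibitor control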
KCNQ1-KCNE1 inh – KCNQ1/KCNE1 channel inhibition, selectivity assay for KCNQ1 inhibitor project, CHO-K1 cells, thallium flux, FluxOR; shares compounds with KCNQ1 inh; FluxOR thallium flux fluorescence; inhibition, % at 10 µM; actives 77% (n = 1,600); AID 652147, 2013;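 active = mean percent inhibition of duplicate wells above the buffer-only control mean plus 3 SD of those controls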;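 also: 0% = buffer only wells and 100% = XE-991 inhibitor control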
Numbers without * were called inactive; i = inactive; nt = not tested or not shown; + = active, no number.

SMILES	KCNQ1 act	KCNK3 block	hERG rescue	Kir21 block	KCNQ1 inh	KCNK9 inh	KCNQ1 block val	CHO KCNQ1 ctr	KCNQ2 spec	KCNQ1-KCNE1 inh	others
CC(NS(=O)(=O)c1ccc(Cl)c(Cl)c1)C(=O)OCC(=O)Nc1ccc2c(c1)OCO2 (stereo unspecified)	i	i	-9	0.32	6*	i	0	0.47	62%*	i
O=C(NCc1cccc(Cl)c1)c1cccnc1	i	i	-10	1	i	i	nt	nt	nt	nt
Cc1ccc(SCCNS(=O)(=O)c2ccc(F)cc2)cc1	i	i	-18	-1.5	7*	i	47*	0.48	62%*	50%*
COc1ccc(C(=O)c2sc3nc(C)cc(-c4cccs4)c3c2N)cc1OC	i	i	-10	-1.6	7*	i	199*	0.2*	i	i
O=S(=O)(Nc1nc2ccccc2nc1N1CCN(c2ccccc2)CC1)c1ccc(F)cc1	i	i	-6	-0.3	10*	i	78*	0.39	69%*	62%*
O=C(Nc1cccc(Cl)c1)Nc1cccc(Cl)c1	i	i	-8	0.3	i	i	nt	nt	nt	nt
CC(C)Cn1c(N)c(C(=O)COC(=O)CCc2nc3ccccc3s2)c(=O)n(C)c1=O	i	i	-20	-0.78	8*	i	132*	0.44	84%*	96%*	KCNQ1 APC inh=i
CN1/C(=C\C=C2/SC(=S)N(CC(=O)O)C2=O)C(C)(C)c2ccccc21	i	i	-44	-14	24*	i	+	0.044*	i	i
CC12CCC(=O)N1C(C(=O)Nc1cc(C(F)(F)F)ccc1N1CCCCC1)CS2 (stereo unspecified)	i	i	-19	-0.29	7*	i	46*	0.41	103%*	48%*
O=C(N/N=C\c1ccc(Sc2ccccn2)o1)c1cccc(F)c1	i	i	3	-0.56	i	i	nt	nt	nt	nt
Cc1ccc(S(=O)(=O)NC(=O)c2cc(C)n(-c3ccc(N(C)C)cc3)c2C)cc1	i	i	-12	-0.22	6*	i	30*	0.54	i	i
COc1ccccc1NC(=O)C(C)N(C)CC(=O)Nc1cccc2ccccc12 (stereo unspecified)	nt	i	nt	nt	nt	nt	nt	nt	nt	nt
Brc1ccc2ncnc(NCc3ccccc3)c2c1	i	i	-10	0.65	i	i	nt	nt	nt	nt
FC(F)(F)c1nc(SCc2ccc(Cl)cc2Cl)n[nH]1	i	i	-18	1.1	6*	i	0	0.48	i	i
CN(c1ccccc1)S(=O)(=O)c1ccc(Cl)c(C(=O)Nc2ccc(-c3nc4ccccc4[nH]3)cc2)c1	i	i	-18	0.06	i	i	nt	nt	nt	nt
O=S(=O)(NCCC1=CCCCC1)c1ccc(OC(F)(F)F)cc1	i	i	-6	1.1	6*	i	56*	0.43	68%*	58%*
Cc1ccc2nc(SCC(=O)Nc3cc(C(C)(C)C)nn3-c3ccccc3)[nH]c2c1	i	i	-10	0.73	8*	i	96*	0.42	111%*	141%*	KCNQ1 APC inh=+
COc1ccc2oc(C(=O)N3CCN(C(c4ccccc4)c4ccccc4)CC3)c(C)c2c1	i	i	-12	0.16	9*	i	93*	0.44	101%*	114%*	KCNQ1 APC inh=+
COc1ccc(N=C2NC(=O)S/C2=C\c2ccc(N(C)C)cc2)cc1	i	i	-15	-4	7*	i	60*	0.38*	66%*	106%*
COc1cc(/C=C(\C#N)C(=O)c2ccc(O)c(O)c2)cc(I)c1O	nt	i	nt	nt	nt	nt	nt	nt	nt	nt
C=CCOc1cccc(C(=O)N2CCCC(CCC(=O)NCc3ccccc3F)C2)c1 (stereo unspecified)	i	i	-5	-2	i	i	nt	nt	nt	nt
CN(CCCN1CCOCC1)C(=O)c1cc(COc2c(F)cccc2F)on1	i	i	-6	-0.97	i	i	nt	nt	nt	nt
CCOC(=O)c1c(NC(=O)CSc2nc3ccccc3o2)sc(C(C)=O)c1C	i	i	-29	-0.89	8*	i	130*	0.43	108%*	112%*	KCNQ1 APC inh=i
CC(C)(C)C(=O)/C=c1\s/c(=C\c2ccc(-c3ccc([N+](=O)[O-])cc3)o2)c(=O)n1CC(=O)NC(N)=O	i	i	-32	-3.1	i	i	nt	nt	nt	nt
c1ccc(CCNc2ncnc3ccccc23)cc1	i	i	-17	0.42	8*	i	139*	0.48	84%*	110%*	KCNQ1 APC inh=i
COc1ccc(-c2csc3ncnc(N4CCN(c5cccc(OC)c5)CC4)c23)cc1	i	i	-10	0.21	10*	i	134*	0.41	114%*	119%*	KCNQ1 APC inh=i
CC1CCCCN1C(=O)c1ccc(C(=O)N2CCCCC2C)cc1 (stereo unspecified)	i	i	-6	-0.28	i	i	nt	nt	nt	nt
CC[C@]1(C(=O)OC)[C@H]2C(=O)N(C)C(=O)[C@H]2[C@H]2CN(C)C(=NC3CCCCC3)N21	nt	i	nt	nt	nt	nt	nt	nt	nt	nt
C/C(=N/NC(=O)CNC(=O)c1ccncc1)c1ccco1	i	i	-11	-0.4	i	i	nt	nt	nt	nt

Screens: PubChem BioAssay, Johns Hopkins Ion Channel Center
